Test results published in the array DNA melting data of Ke et al. (doi:10.1101/2024.01.08.574731).

What was measured:
[1] = melting temperature; fluorescence melt of hairpins on a sequencing array, two-state fit, raised by 9.35 °C to match UV melts; conditions: sodium 0.088 M
Procedure, shortened: (§1)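 Cy3 fluorescence of library hairpins on a sequenced MiSeq flow cell, with annealed Cy3 and quencher oligos, was imaged in 50 mM Na-HEPES pH 8.0, 25 mM NaCl in 2.5 °C steps up to 60 °C. Signals were normalised to pre-quench Cy3 and to control variants. Melting temperature and folding enthalpy came from bootstrapped two-state fits, inverse-variance combined over four replicates. Fitted temperatures were raised by 9.35 °C to match UV melts.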

[2] = folding enthalpy; higher = less favourable; fluorescence melt of hairpins on a sequencing array, two-state fit; conditions: sodium 0.088 M
Procedure, shortened: as §1

Sequence	Tm [1] [°C]	folding enthalpy [2] [kcal/mol]
GTTATTGCGAAAGCAAAC (((..(((....))))))	29.1	-10.3
GTTCAAGGAAACTCGAAC ((((.((....)).))))	28.7	-11.7
GTTCAAGGAAACTTGAAC (((((((....)))))))	53.9	-46.1
GTTCACGAAAGTGATAAC ((((((....)))..)))	35	-10.8
GTTCACGGAAACGCGAAC ((((.((....)).))))	48.3	-47.1
GTTCACGGAAACGTAAAC (((.(((....))).)))	34.9	-11.4
GTTCAGGCGAAAGCCAAC (((..(((....))))))	26.1	-8.95
GTTCAGGGAAACTTGAAC (((((.(....).)))))	40.7	-22.8
GTTCATGAAAATGAAC ((((((....))))))	52	-33
GTTCATGGAAACACGAAC ((((.((....)).))))	34.4	-28.4
GTTCATGGAAACGTGAAC (((((.(....).)))))	46.4	-40.6
GTTCCACGAAAGTGAAAC (((.(((....))).)))	43.4	-25.2
GTTCCCGAAAGGGAAAAC ((((((....)))..)))	41	-10.8
GTTCCCGAAAGGGAGAAC ((((((....)))..)))	38	-10.3
GTTCCCGAAAGGGGCAAC ((((((....)))..)))	30.2	-9.18
GTTCCCGAAAGGGTCAAC ((((((....)))..)))	26.9	-9.41
GTTCCCGAAAGGGTTAAC ((((((....)))..)))	30.1	-8.45
GTTCCCGGAAACGGGAGC (.(((((....))))).)	54.2	-26
GTTCCGCGAAAGCGAAAC (((.(((....))).)))	53.9	-23.6
GTTCCGGAAACGGAAC ((((((....))))))	66.3	-32.4
GTTCCGGGAAACCGAAAC (((.(((....))).)))	38.5	-25
GTTCCGGGAAACTGGAAC (((((.(....).)))))	52.5	-39.6
GTTCCTGAAAAGGAAC ((((((....))))))	57.1	-31.4

Sequence	Tm [1] [°C]	folding enthalpy [2] [kcal/mol]
GTTCCTGGAAACAGGAGC (.(((((....))))).)	48.3	-23.4
GTTCCTGGAAACGGGAAC (((((.(....).)))))	50.7	-40.9
GTTCGAGGAAACTTGAAC ((((.((....)).))))	44.5	-32.4
GTTCGAGGAAACTTGAGC (.((.((....)).)).)	29.9	-20.3
GTTCGCGAAAGCGAAAC ((((((....))).)))	55.3	-12.6
GTTCGCGAAAGCGACAAC ((((((....)))..)))	34.8	-7.58
GTTCGCGAAAGCGCAAAC ((((((....)))..)))	29	-7.42
GTTCGCGAAAGCGGAAAC ((((((....)))..)))	36.6	-9.75
GTTCGCGGAAACACGAAC (((((.(....).)))))	48.9	-39.7
GTTCGGGAAACCGAAC ((((((....))))))	61.1	-38.1
GTTCGGGGAAACCCAAAC (((.(((....))).)))	36	-23.8
GTTCGGGGAAACCTGGAC ((.(.((....)).).))	36.8	-20.2
GTTCGGGGAAACTCGAGC (.(((.(....).))).)	35.9	-19.7
GTTCGTCGAAAGACCAAC (((.(((....))).)))	30.9	-15.9
GTTCGTGAAAACGAAC ((((((....))))))	61.9	-32
GTTCGTGGAAACGCGAAC (((((.(....).)))))	55.3	-41.3
GTTCTCCCGAAAGGGAAC (((..(((....))))))	30.6	-9.91
GTTCTCCGAAAGGATAAC (((.(((....))).)))	41.2	-26.4
GTTCTCGAAAGAGAAC ((((((....))))))	61	-35.2
GTTCTCGAAAGAGGCAAC ((((((....)))..)))	26.6	-9.31
GTTCTCGAAAGAGGGAAC ((((((....)))..)))	31.4	-17.6
GTTCTCGAAAGAGTGAAC ((((((....)))..)))	29.4	-14.7
GTTCTCGGAAACAAGAAC (((((.(....).)))))	33.9	-14.8

Sequence	Tm [1] [°C]	folding enthalpy [2] [kcal/mol]
GTTCTCGGAAACGAAAAC (((.(((....))).)))	29.3	-20
GTTCTCGGAAACGGGAAC ((((.((....)).))))	51	-41.3
GTTCTGCGAAAGCAAAAC (((.(((....))).)))	38.4	-16.7
GTTCTGGGAAACTGGAAC ((((..(....)..))))	34.8	-31.9
GTTCTTCGAAAGAAAAAC (((.(((....))).)))	25.4	-12.6
GTTGAACGAAAGTTAAAC (((.(((....))).)))	41.2	-26.9
GTTGAAGCGAAAGCTAAC (((..(((....))))))	34.3	-13.5
GTTGACGAAAGTCAAAC ((((((....))).)))	51.3	-13.9
GTTGACGAAAGTCCGAAC ((((((....)))..)))	29	-10.6
GTTGACGAAAGTCGAAAC ((((((....)))..)))	30.9	-12
GTTGACGAAAGTCGTAAC ((((((....)))..)))	32.9	-11.1
GTTGACGAAAGTCTAAC ((((((....))).)))	39.7	-14.7
GTTGACGGAAACGTTGAC ((..(((....)))..))	37.5	-25.4
GTTGAGAAATCAAC (((((....)))))	42.2	-19.9
GTTGAGGGAAACCTCAGC (.(((((....))))).)	46.3	-25.4
GTTGATCGAAAGATGAAC (((.(((....))).)))	37.1	-24.1
GTTGCAGGAAACCACAAC ((((..(....)..))))	27.4	-18.2
GTTGCCGAAAGGCCAAC ((((((....))).)))	47.3	-14.4
GTTGCCGAAAGGCTAAAC ((((((....)))..)))	34.5	-9.35
GTTGCCGGAAACGGTAAC (((.(((....))).)))	54.4	-33.3
GTTGCGGGAAACCACAAC ((((.((....)).))))	46.1	-38.2
GTTGCGGGAAACCGTAAC (((.(((....))).)))	51.2	-34.3
GTTGCTCCGAAAGGAAAC (((..(((....))))))	28.1	-10

Sequence	Tm [1] [°C]	folding enthalpy [2] [kcal/mol]
GTTGCTCGAAAGAGAAC (((.(((....))))))	34.4	-20.2
GTTGGAACGAAAGTTAAC (((..(((....))))))	29.6	-14.5
GTTGGAGGAAACTTCAGC (.((.((....)).)).)	30.5	-12.7
GTTGGCACGAAAGTGAAC (((..(((....))))))	38.8	-20.6
GTTGGCGAAAGCCAAAAC ((((((....)))..)))	41.5	-10.5
GTTGGCGAAAGCCAAAC ((((((....))).)))	56.2	-11.6
GTTGGCGAAAGCCACAAC ((((((....)))..)))	33.8	-8.33
GTTGGCGAAAGCCCCAAC ((((((....)))..)))	22.5	-6.64
GTTGGCGAAAGCCGCAAC ((((((....)))..)))	26.3	-9.16
GTTGGCGAAAGCCTAAAC ((((((....)))..)))	30.7	-8.68
GTTGGCGAAAGCCTAAC ((((((....))).)))	43.4	-12.8
GTTGGCGGAAACACCAAC (((((.(....).)))))	47.4	-36
GTTGGCGGAAACGCCAGC (.(((((....))))).)	58.2	-15.4
GTTGGGCGAAAGCCAAAC (((.(((....))).)))	56.9	-21.5
GTTGGGCGAAAGCCAAC (((.(((....))))))	53	-17.5
GTTGGGCGAAAGCCTAAC (((.(((....))).)))	54.9	-23.1
GTTGGTACGAAAGTAAAC (((..(((....))))))	34.6	-19.1
GTTGGTCCGAAAGGAAAC (((..(((....))))))	36.9	-23.4
GTTGGTGGAAACACCAAC (((((((....)))))))	66.2	-46.1
GTTGGTGGAAACGCCAAC (((((.(....).)))))	54.4	-40
GTTGTAGAAATACAAC ((((((....))))))	47.5	-32.4
GTTGTAGCGAAAGCTAAC (((..(((....))))))	48.1	-23
